# Tested on: U2OS
# Test: Multiplex assay against U2OS
# Format: toxicity, cell-based
# Settings: human
# Outline: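 Tubulin, mitochondrial-mass and membrane-permeability phenotypes are per cents of healthy-nucleus cells. Cells were gated by CellPathfinder machine learning into Hoechst high-intensity objects or normal cells, normal cells into healthy, pyknosed or fragmented nuclei, and pyknosed cells into mitotic or apoptotic. Before that, live cells stained at seeding with Hoechst33342, BioTracker Green Microtubule Cytoskeleton Dye, MitoTracker Red and Annexin V Alexa Fluor 680 were imaged on a CQ1 microscope at 37°C and 5% CO2 after compound addition.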
# [1] = 12 h, 1 µM, compound concentration 1 uM, replicate 1
# [2] = 12 h, 1 µM, compound concentration 1 uM, replicate 2
# [3] = 12 h, 10 µM, compound concentration 10 uM, replicate 1
# [4] = 12 h, 10 µM, compound concentration 10 uM, replicate 2
# [5] = 24 h, 1 µM, compound concentration 1 uM, replicate 1
# [6] = 24 h, 1 µM, compound concentration 1 uM, replicate 2
# [7] = 24 h, 10 µM, compound concentration 10 uM, replicate 1
# [8] = 24 h, 10 µM, compound concentration 10 uM, replicate 2
# [9] = 48 h, 1 µM, compound concentration 1 uM, replicate 1
# [10] = 48 h, 1 µM, compound concentration 1 uM, replicate 2
# [11] = 48 h, 10 µM, compound concentration 10 uM, replicate 1
# [12] = 48 h, 10 µM, compound concentration 10 uM, replicate 2
compound,measurement,setting,value
Oc1c(CN2CCN(c3ccccn3)CC2)cc(Cl)c2cccnc12,Population Apoptotic (%),[1],95%
same,Population Fragmented Nuclei (%),[1],24%
same,Population Healthy Nuclei (%),[1],64%
same,Population Hoechst High Intensity Objects (%),[1],1%
same,Population Membrane Permeable-Phenotype (%),[1],3%
same,Population Mitochondria Different-Phenotype (%),[1],1%
same,Population Mitotic Cells (%),[1],4%
same,Population Normal (%),[1],98%
same,Population Pyknosed Nuclei (%),[1],10%
same,Population Tubulin-Different-Phenotype (%),[1],2%
same,Total Cell Count,[1],237
same,Population Apoptotic (%),[2],100%
same,Population Fragmented Nuclei (%),[2],16%
same,Population Healthy Nuclei (%),[2],78%
same,Population Membrane Permeable-Phenotype (%),[2],13%
same,Population Mitochondria Different-Phenotype (%),[2],4%
same,Population Mitotic Cells (%),[2],0%
same,Population Pyknosed Nuclei (%),[2],5%
same,Population Tubulin-Different-Phenotype (%),[2],8%
same,Total Cell Count,[2],93
same,Population Apoptotic (%),[3],84%
same,Population Fragmented Nuclei (%),[3],31%
same,Population Healthy Nuclei (%),[3],56%
same,Population Hoechst High Intensity Objects (%),[3],2%
same,Population Membrane Permeable-Phenotype (%),[3],12%
same,Population Mitochondria Different-Phenotype (%),[3],28%
same,Population Mitotic Cells (%),[3],15%
same,Population Normal (%),[3],97%
same,Population Pyknosed Nuclei (%),[3],11%
same,Population Tubulin-Different-Phenotype (%),[3],8%
same,Total Cell Count,[3],229
same,Population Apoptotic (%),[4],87%
same,Population Fragmented Nuclei (%),[4],18%
same,Population Healthy Nuclei (%),[4],68%
same,Population Hoechst High Intensity Objects (%),[4],1%
same,Population Membrane Permeable-Phenotype (%),[4],6%
same,Population Mitochondria Different-Phenotype (%),[4],35%
same,Population Mitotic Cells (%),[4],12%
same,Population Normal (%),[4],98%
same,Population Pyknosed Nuclei (%),[4],13%
same,Population Tubulin-Different-Phenotype (%),[4],11%
same,Total Cell Count,[4],118
same,Population Apoptotic (%),[5],88%
same,Population Fragmented Nuclei (%),[5],29%
same,Population Healthy Nuclei (%),[5],64%
same,Population Hoechst High Intensity Objects (%),[5],1%
same,Population Membrane Permeable-Phenotype (%),[5],3%
same,Population Mitochondria Different-Phenotype (%),[5],2%
same,Population Mitotic Cells (%),[5],11%
same,Population Normal (%),[5],98%
same,Population Pyknosed Nuclei (%),[5],6%
same,Population Tubulin-Different-Phenotype (%),[5],2%
same,Total Cell Count,[5],270
same,Population Apoptotic (%),[6],100%
same,Population Fragmented Nuclei (%),[6],7%
same,Population Healthy Nuclei (%),[6],87%
same,Population Membrane Permeable-Phenotype (%),[6],9%
same,Population Mitochondria Different-Phenotype (%),[6],3%
same,Population Mitotic Cells (%),[6],0%
same,Population Pyknosed Nuclei (%),[6],5%
same,Population Tubulin-Different-Phenotype (%),[6],7%
same,Total Cell Count,[6],97
same,Population Apoptotic (%),[7],90%
same,Population Fragmented Nuclei (%),[7],27%
same,Population Healthy Nuclei (%),[7],63%
same,Population Hoechst High Intensity Objects (%),[7],4%
same,Population Membrane Permeable-Phenotype (%),[7],10%
same,Population Mitochondria Different-Phenotype (%),[7],14%
same,Population Mitotic Cells (%),[7],9%
same,Population Normal (%),[7],95%
same,Population Pyknosed Nuclei (%),[7],9%
same,Population Tubulin-Different-Phenotype (%),[7],7%
same,Total Cell Count,[7],238
same,Population Apoptotic (%),[8],100%
same,Population Fragmented Nuclei (%),[8],29%
same,Population Healthy Nuclei (%),[8],58%
same,Population Hoechst High Intensity Objects (%),[8],3%
same,Population Membrane Permeable-Phenotype (%),[8],9%
same,Population Mitochondria Different-Phenotype (%),[8],40%
same,Population Mitotic Cells (%),[8],0%
same,Population Normal (%),[8],96%
same,Population Pyknosed Nuclei (%),[8],12%
same,Population Tubulin-Different-Phenotype (%),[8],6%
same,Total Cell Count,[8],127
same,Population Apoptotic (%),[9],94%
same,Population Fragmented Nuclei (%),[9],25%
same,Population Healthy Nuclei (%),[9],67%
same,Population Hoechst High Intensity Objects (%),[9],3%
same,Population Membrane Permeable-Phenotype (%),[9],6%
same,Population Mitochondria Different-Phenotype (%),[9],3%
same,Population Mitotic Cells (%),[9],5%
same,Population Normal (%),[9],96%
same,Population Pyknosed Nuclei (%),[9],7%
same,Population Tubulin-Different-Phenotype (%),[9],3%
same,Total Cell Count,[9],276
same,Population Apoptotic (%),[10],87%
same,Population Fragmented Nuclei (%),[10],14%
same,Population Healthy Nuclei (%),[10],77%
same,Population Hoechst High Intensity Objects (%),[10],1%
same,Population Membrane Permeable-Phenotype (%),[10],7%
same,Population Mitochondria Different-Phenotype (%),[10],1%
same,Population Mitotic Cells (%),[10],12%
same,Population Normal (%),[10],98%
same,Population Tubulin-Different-Phenotype (%),[10],5%
same,Total Cell Count,[10],111
same,Population Apoptotic (%),[11],96%
same,Population Fragmented Nuclei (%),[11],32%
same,Population Healthy Nuclei (%),[11],57%
same,Population Hoechst High Intensity Objects (%),[11],2%
same,Population Membrane Permeable-Phenotype (%),[11],11%
same,Population Mitochondria Different-Phenotype (%),[11],19%
same,Population Mitotic Cells (%),[11],3%
same,Population Normal (%),[11],97%
same,Population Pyknosed Nuclei (%),[11],10%
same,Population Tubulin-Different-Phenotype (%),[11],7%
same,Total Cell Count,[11],275
same,Population Apoptotic (%),[12],100%
same,Population Fragmented Nuclei (%),[12],38%
same,Population Healthy Nuclei (%),[12],42%
same,Population Hoechst High Intensity Objects (%),[12],4%
same,Population Membrane Permeable-Phenotype (%),[12],12%
same,Population Mitochondria Different-Phenotype (%),[12],41%
same,Population Mitotic Cells (%),[12],0%
same,Population Normal (%),[12],95%
same,Population Pyknosed Nuclei (%),[12],19%
same,Population Tubulin-Different-Phenotype (%),[12],8%
same,Total Cell Count,[12],144
Cc1ccccc1C(=O)Nc1ccc(C(=O)N2CCCC(N(C)C)c3ccccc32)cc1.Cl (stereo unspecified),Population Apoptotic (%),[1],91%
same,Population Fragmented Nuclei (%),[1],20%
same,Population Healthy Nuclei (%),[1],70%
same,Population Hoechst High Intensity Objects (%),[1],1%
same,Population Membrane Permeable-Phenotype (%),[1],5%
same,Population Mitochondria Different-Phenotype (%),[1],3%
same,Population Mitotic Cells (%),[1],8%
same,Population Normal (%),[1],98%
same,Population Pyknosed Nuclei (%),[1],8%
same,Population Tubulin-Different-Phenotype (%),[1],4%
same,Total Cell Count,[1],282
same,Population Apoptotic (%),[2],77%
same,Population Fragmented Nuclei (%),[2],14%
same,Population Healthy Nuclei (%),[2],79%
same,Population Membrane Permeable-Phenotype (%),[2],4%
same,Population Mitochondria Different-Phenotype (%),[2],5%
same,Population Mitotic Cells (%),[2],22%
same,Population Pyknosed Nuclei (%),[2],5%
same,Population Tubulin-Different-Phenotype (%),[2],1%
same,Total Cell Count,[2],157
same,Population Apoptotic (%),[3],59%
same,Population Fragmented Nuclei (%),[3],18%
same,Population Healthy Nuclei (%),[3],55%
same,Population Hoechst High Intensity Objects (%),[3],4%
same,Population Membrane Permeable-Phenotype (%),[3],14%
same,Population Mitochondria Different-Phenotype (%),[3],11%
same,Population Mitotic Cells (%),[3],40%
same,Population Normal (%),[3],95%
same,Population Pyknosed Nuclei (%),[3],25%
same,Population Tubulin-Different-Phenotype (%),[3],8%
same,Total Cell Count,[3],213
same,Population Apoptotic (%),[4],56%
same,Population Healthy Nuclei (%),[4],62%
same,Population Hoechst High Intensity Objects (%),[4],1%
same,Population Membrane Permeable-Phenotype (%),[4],15%
same,Population Mitochondria Different-Phenotype (%),[4],25%
same,Population Mitotic Cells (%),[4],43%
same,Population Normal (%),[4],98%
same,Population Pyknosed Nuclei (%),[4],19%
same,Population Tubulin-Different-Phenotype (%),[4],15%
same,Total Cell Count,[4],83
same,Population Apoptotic (%),[5],88%
same,Population Fragmented Nuclei (%),[5],18%
same,Population Healthy Nuclei (%),[5],70%
same,Population Hoechst High Intensity Objects (%),[5],0%
same,Population Membrane Permeable-Phenotype (%),[5],6%
same,Population Mitochondria Different-Phenotype (%),[5],3%
same,Population Mitotic Cells (%),[5],11%
same,Population Normal (%),[5],99%
same,Population Pyknosed Nuclei (%),[5],10%
same,Population Tubulin-Different-Phenotype (%),[5],4%
same,Total Cell Count,[5],333
same,Population Apoptotic (%),[6],66%
same,Population Fragmented Nuclei (%),[6],13%
same,Population Healthy Nuclei (%),[6],77%
same,Population Hoechst High Intensity Objects (%),[6],1%
same,Population Membrane Permeable-Phenotype (%),[6],5%
same,Population Mitochondria Different-Phenotype (%),[6],4%
same,Population Mitotic Cells (%),[6],33%
same,Population Normal (%),[6],98%
same,Population Pyknosed Nuclei (%),[6],9%
same,Population Tubulin-Different-Phenotype (%),[6],3%
same,Total Cell Count,[6],192
same,Population Apoptotic (%),[7],71%
same,Population Fragmented Nuclei (%),[7],16%
same,Population Healthy Nuclei (%),[7],51%
same,Population Hoechst High Intensity Objects (%),[7],4%
same,Population Membrane Permeable-Phenotype (%),[7],16%
same,Population Mitochondria Different-Phenotype (%),[7],14%
same,Population Mitotic Cells (%),[7],28%
same,Population Normal (%),[7],95%
same,Population Pyknosed Nuclei (%),[7],31%
same,Population Tubulin-Different-Phenotype (%),[7],6%
same,Total Cell Count,[7],211
same,Population Apoptotic (%),[8],46%
same,Population Fragmented Nuclei (%),[8],27%
same,Population Healthy Nuclei (%),[8],53%
same,Population Hoechst High Intensity Objects (%),[8],5%
same,Population Membrane Permeable-Phenotype (%),[8],18%
same,Population Mitochondria Different-Phenotype (%),[8],18%
same,Population Mitotic Cells (%),[8],53%
same,Population Normal (%),[8],94%
same,Population Pyknosed Nuclei (%),[8],18%
same,Population Tubulin-Different-Phenotype (%),[8],18%
same,Total Cell Count,[8],73
same,Population Apoptotic (%),[9],85%
same,Population Fragmented Nuclei (%),[9],14%
same,Population Healthy Nuclei (%),[9],71%
same,Population Hoechst High Intensity Objects (%),[9],1%
same,Population Membrane Permeable-Phenotype (%),[9],5%
same,Population Mitochondria Different-Phenotype (%),[9],3%
same,Population Mitotic Cells (%),[9],14%
same,Population Normal (%),[9],98%
same,Population Pyknosed Nuclei (%),[9],13%
same,Population Tubulin-Different-Phenotype (%),[9],3%
same,Total Cell Count,[9],414
same,Population Apoptotic (%),[10],83%
same,Population Fragmented Nuclei (%),[10],15%
same,Population Healthy Nuclei (%),[10],72%
same,Population Membrane Permeable-Phenotype (%),[10],7%
same,Population Mitochondria Different-Phenotype (%),[10],5%
same,Population Mitotic Cells (%),[10],16%
same,Population Pyknosed Nuclei (%),[10],12%
same,Population Tubulin-Different-Phenotype (%),[10],4%
same,Total Cell Count,[10],248
same,Population Apoptotic (%),[11],71%
same,Population Fragmented Nuclei (%),[11],28%
same,Population Healthy Nuclei (%),[11],43%
same,Population Hoechst High Intensity Objects (%),[11],8%
same,Population Membrane Permeable-Phenotype (%),[11],17%
same,Population Mitochondria Different-Phenotype (%),[11],8%
same,Population Mitotic Cells (%),[11],28%
same,Population Normal (%),[11],91%
same,Population Pyknosed Nuclei (%),[11],28%
same,Population Tubulin-Different-Phenotype (%),[11],7%
same,Total Cell Count,[11],206
same,Population Apoptotic (%),[12],84%
same,Population Healthy Nuclei (%),[12],42%
same,Population Membrane Permeable-Phenotype (%),[12],11%
same,Population Mitochondria Different-Phenotype (%),[12],30%
same,Population Mitotic Cells (%),[12],16%
same,Population Pyknosed Nuclei (%),[12],29%
same,Population Tubulin-Different-Phenotype (%),[12],13%
same,Total Cell Count,[12],93
